Data set [1] addresses T1, Monoglyceride lipase (Homo sapiens) (UniProt Q99685).
T1 sequence (whole entry): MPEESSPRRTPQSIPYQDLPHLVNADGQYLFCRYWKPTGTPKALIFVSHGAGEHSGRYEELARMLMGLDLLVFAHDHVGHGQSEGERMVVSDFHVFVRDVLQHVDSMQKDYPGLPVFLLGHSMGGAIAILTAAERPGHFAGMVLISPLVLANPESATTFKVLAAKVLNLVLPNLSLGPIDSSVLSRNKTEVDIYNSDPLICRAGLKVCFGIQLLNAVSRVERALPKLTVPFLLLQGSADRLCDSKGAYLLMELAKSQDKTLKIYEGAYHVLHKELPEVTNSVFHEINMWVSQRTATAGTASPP
Put plainly: Reversible inhibition of human recombinant MAGL using 4-nitrophenylacetate as substrate preincubated with compound for 60 mins followed by substrate addition and measured after 30 mins by microplate reader analysis. Particulars: time 90.0 min. The method in brief:
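Human recombinant MAGL (11 ng/well) in Tris pH 7.2 buffer with EDTA and BSA, preincubated with compound for 0, 30 or 60 min at room temperature. Reaction then started with 4-NPA 500 μM (solution added). Absorbance at 405 nm after 30 min. IC50 from triplicates of two independent experiments.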

Data set [2] concerns the target T2, Monoglyceride lipase (Mus musculus) (UniProt O35678).
T2 sequence (whole entry): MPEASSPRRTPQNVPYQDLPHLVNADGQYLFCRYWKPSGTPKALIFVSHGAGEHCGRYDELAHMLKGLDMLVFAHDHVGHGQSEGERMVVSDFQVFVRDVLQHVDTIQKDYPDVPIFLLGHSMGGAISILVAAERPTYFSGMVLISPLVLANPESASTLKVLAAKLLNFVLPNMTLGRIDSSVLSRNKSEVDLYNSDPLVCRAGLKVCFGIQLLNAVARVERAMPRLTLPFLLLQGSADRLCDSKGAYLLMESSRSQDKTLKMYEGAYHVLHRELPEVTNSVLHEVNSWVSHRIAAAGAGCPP
Put plainly: Reversible inhibition of mouse brain MAGL at 10 uM incubated with compound for 25 mins by TAMRA-FP probe based SDS-PAGE analysis. In kind it is tissue-based. Summed up: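 Mouse brain membranes (2 mg/mL final, in PBS) preincubated 25 min at 25 °C with test compound (10 μM final) or DMSO vehicle. Controls: JZL-184, URB597 4 μM, WWL70 10 μM, THL, MAFP 5 μM. TAMRA-FP 125 nM final added for 5 min at 25 °C. Reaction stopped with Laemmli buffer, 3 min at 25 °C then 10 min at 90 °C. Separation by 10% SDS-PAGE, fluorescence scanning, three independent experiments.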

Data set [3] in a line: Thermodynamic aqueous solubility of the compound by LC-MS/MS analysis. In kind it is physicochemical. The following applies: read-out: Therm_solubility. The method in brief:
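Solid compound (1 mg) shaken overnight in 1 mL distilled water at room temperature. Suspension passed through a 0.45 μm nylon filter. Dissolved compound quantified in triplicate by UV/LC-MS or LC-MS/MS against a calibration curve of compound in methanol.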

Data set [4] can be described thus: Apparent permeability of the compound by PAMPA method. In kind it is ADME. Summed up:
(§1)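 Donor solution made from 1 mM DMSO stock diluted in 25 mM phosphate buffer pH 7.4 to 500 μM final. Filter coated with 1% (w/v) phosphatidylcholine in dodecane. Acceptor was 1:1 v/v DMSO/phosphate buffer. Sandwich incubated 5 h at room temperature. Compound in donor and acceptor wells quantified by UV/LC-MS.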
For orientation: The PAMPA barrier holds no transporters, so it reflects passive diffusion.

Data set [5] can be described thus: Permeability of the compound assessed as membrane retention rate by PAMPA method. It counts as ADME. Summed up: as §1
Data set [6] can be described thus: Metabolic stability in human liver microsome in presence of NADPH-regenerating system by UV/LC-MS analysis. It counts as ADME. Particulars: microsomes. The method in brief:
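Compound incubated 1 h at 37 °C with human liver microsomes (0.2 mg/mL) and an NADPH-regenerating system (NADPH 0.2 mM, NADP+ 1 mM, glucose-6-phosphate 4 mM, G6PDH 4 unit/mL, MgCl2 48 mM) in 25 mM phosphate buffer pH 7.4. Quenched with acetonitrile, then centrifuged. Parent and metabolites measured by UV/LC-MS. Percent unmetabolized obtained against reference solutions; three independent experiments.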
In general terms: Microsomes from liver hold many membrane-bound enzymes, among them those of drug oxidation.

A short description of data set [7]: Stability in human plasma measured after 24 hrs by UV/LC-MS analysis. In kind it is ADME, cell-free. The following applies: read-out: Stability. The method in brief: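 Compound (2 mM) incubated at 37 °C in pooled human plasma (55.7 mg protein/mL) with HEPES 25 mM, NaCl 140 mM, pH 7.4. Samples taken at 0–24 h and precipitated with cold acetonitrile. After centrifugation, supernatant analysed by UV/LC-MS. Three independent experiments.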

Data set [8] is described as follows: Toxicity in Tenebrio molitor coleoptera assessed as lethal dose measured for 7 days. The following applies: time 7 day. The method in brief: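 Tenebrio molitor beetles used within three days of metamorphosis. Compound dissolved in DMSO, 1 μL injected into the hemocoel between pronotum and elytron. Range-finding on 1 insect starting at 200 mg/kg. Dose then given to five insects with survival monitored 7 days, repeated until LD50 found, and confirmed in ten insects.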

Converted amounts (≈) assume the structure as drawn. The source made the active and inactive calls. No cut-off for these calls is given here.

One may read the Papp as the rate of passage across a membrane or cell layer, normalised by area and donor concentration. One may read the LD50 as the dose at which mortality reaches 50%.

Consider `O=C(c1cccc(O)c1)N1CCC(Cc2cccc(Sc3cc(C(F)(F)F)ccn3)c2)CC1`, for which the inhibition entry in data set [1] and in data set [2] was “Active” each time.

Take `O=C(c1cccc(O)c1)N1CCC(Cc2ccc(F)c(Sc3cc(C(F)(F)F)ccn3)c2)CC1`: the inhibition entry in data set [1] and in data set [2] was “Active” each time.

Turning to `O=C(c1cc(O)ccc1F)N1CCC(Cc2cccc(Sc3cc(C(F)(F)F)ccn3)c2)CC1`, the inhibition result in data set [1] and in data set [2] was “Active” in each case. Also, the solubility thermodynamic in data set [3] worked out at 0.00321 µg/mL (≈ 0.00655 µM). In data set [4], the Papp was found to be 3.3 ×10⁻⁶ cm/s. Besides, the R% in data set [5] is on record as 17.3%. For the same compound, the Stability in data set [6] is given as 96.76%. Moreover, the remaining at 24 h in data set [7] turned out to be 74.1%. Moreover, the LD50 at 168 h in data set [8] is 200 mg/kg.

For `O=C(c1cc(O)ccc1F)N1CCN(Cc2cccc(Sc3cc(C(F)(F)F)ccn3)c2)CC1`, the inhibition result in data set [1] and in data set [2] was “Active” in each case. In data set [3], the solubility thermodynamic is 5.47 µg/mL (≈ 11.1 µM). The Papp in data set [4] is 1.33 ×10⁻⁶ cm/s. Moreover, the R% in data set [5] is on record as 3.2%. The Stability in data set [6] worked out at 98.51%. In data set [7], the remaining at 24 h was greater than 99%. The LD50 at 168 h in data set [8] turned out to be 300 mg/kg.

The values are drawn from ChEMBL document CHEMBL5532647, “Design, synthesis, ADME and biological evaluation of benzylpiperidine and benzylpiperazine derivatives as novel reversible monoacylglycerol lipase (MAGL) inhibitors” (Eur J Med Chem, 2024).
